Measured values published in paper PMC3478735 (ACS Nano, 2012).

Columns and labels:
HeLa cells [1] = experiment: Endosomal escape, codelivery of Calcein, fluorescence microscopy; type: cell-based, human
How it was run: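 HeLa cells plated 48 h ahead to ≥70% confluence. Calcein 0.25 mM added alone or with nanocomplexes (100 nM siRNA) in DMEM + 10% bovine serum, 1 h, 37 °C. Cells washed three times in PBS and imaged live (FITC filter). Cells with diffuse cytoplasmic fluorescence counted in ≥8 random fields, normalised to total cells (500–800 per carrier per experiment), reported as mean % per field.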

HeLa cells [2] = experiment: Uptake of myr-TP-LyP-1 nanocomplexes in the presence of endocytosis inhibitors; type: cell-based, human; conditions: inhibitor 1 h at 37 °C, then nanocomplexes (2 μM peptide, 100 nM siRNA) 1 h, flow cytometry
How it was run: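 HeLa cells at ~70% confluence. Small-molecule inhibitors applied 1 h at 37 °C. Then nanocomplexes of labelled peptide (2 μM) with GFP siRNA (100 nM) added for a further 1 h at 37 °C. Cells washed three times with cold PBS, trypsinised, and uptake read by flow cytometry.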

| Compound | endosomal escape (HeLa cells [1]) | uptake of myr-TP-LyP-1 nanocomplexes in the presence of the inhibitor (HeLa cells [2]) |
| --- | --- | --- |
| C[C@@H](O)[C@@H]1NC(=O)[C@H](CCCNC(=N)N)NC(=O)[C@H](CCCCN)NC(=O)[C@H](CC(N)=O)NC(=O)CNC(=O)[C@@H](N)CSSC[C@@H](C(=O)O)NC(=O)CNC(=O)[C@H](CCCNC(=N)N)NC1=O [LyP-1] | little or no endosomal escape |  |
| CCCCCCCCCC(=O)NC(CN1CCOCC1)C(O)c1ccccc1 (stereo not shown) [PDMP] |  | significantly decreased |
| N=C(N)NC(=O)c1nc(Cl)c(N)nc1N [amiloride] |  | significantly decreased |
| OCC1OC(O)CC(O)C1O (stereo not shown) [deoxyglucose] |  | significantly decreased |
